Measured values taken from PMC10060059 (Thrombosis and Haemostasis, 2023).
Read-outs that look alike come from different tables or passages of the source. Marks after values point to notes of the source that are not given here.

Key:
[1] = Six-month clinical follow-up; type: in vivo, human; details: 6-month follow-up
In short: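 Bleedings (site, severity), thromboembolic events (site) and deaths were recorded. Two geriatricians blinded to PK/PD data classed bleeds as major or nonmajor clinically relevant, and minor bleeds were not systematically recorded. Rates were given per DOAC group.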

[2] = Rivaroxaban/apixaban plasma concentrations; type: in vivo, human; details: for Effect of creatinine clearance on Cmax, multivariate analysis / Effect of creatinine clearance on Cmax, univariate analysis / Effect of creatinine clearance on Cmin, multivariate analysis / Effect of creatinine clearance on Cmin, univariate analysis: per decrease of 10 mL/min
[3] = cited from earlier work
[4] = test system: thrombin generation; test: Thrombin generation on ST-Genesia; type: biochemical, human
[5] = 2.5 mg b.i.d. vs. 5 mg b.i.d., listed as apixaban
[6] = CYP3A4/5 modulator in addition to amiodarone
[7] = full dose: rivaroxaban 20 mg o.d., apixaban 5.0 mg b.i.d.
[8] = reduced dose: rivaroxaban 15 mg o.d., apixaban 2.5 mg b.i.d.
[9] = rivaroxaban 15 mg o.d., apixaban 2.5 mg b.i.d.
[10] = STG-ThromboScreen without thrombomodulin
[11] = for halved concentrations, STG-ThromboScreen without thrombomodulin
[12] = per decrease of 10 mL/min, STG-ThromboScreen without thrombomodulin
[13] = P-gp modulator in addition to amiodarone

Compound: COc1ccc(-n2nc(C(N)=O)c3c2C(=O)N(c2ccc(N4CCCCC4=O)cc2)CC3)cc1 [Apixaban, apixaban]
- death rate [1]: 18.9%
- thromboembolic event rate [1]: 3.6%
- Effect of dose regimen on Cmax, multivariate analysis ([2]; 2.5 mg b.i.d. vs. 5 mg b.i.d.): +64.8% ^e [16.6; 132.9]
- Effect of dose regimen on Cmax, univariate analysis ([2]; 2.5 mg b.i.d. vs. 5 mg b.i.d.): +44.9% ^e [7.14; 96.1]
- Effect of dose regimen on Cmin, multivariate analysis ([2]; 2.5 mg b.i.d. vs. 5 mg b.i.d.): +54.8% ^e [6.65; 124.6]
- Effect of dose regimen on Cmin, univariate analysis ([2]; 2.5 mg b.i.d. vs. 5 mg b.i.d.): +45.6% ^e [4.7; 102.6]
- Effect of dose regimen on Cmax, multivariate analysis [2, 5]: +64.8%
- Effect of dose regimen on Cmax, univariate analysis [2, 5]: 44.9%
- Effect of dose regimen on Cmin, multivariate analysis [2, 5]: +54.8%
- Effect of dose regimen on Cmin, univariate analysis [2, 5]: 45.6%
- Effect of CYP3A4/5 modulator on Cmin, univariate analysis [2, 6]: +20.8% [−9.8; 61.7]
- Effect of amiodarone on Cmax, multivariate analysis ([2]; amiodarone intake): +79.3% [5.5; 204.7]
- Effect of amiodarone on Cmax, univariate analysis ([2]; amiodarone intake): +43.5% [7.9; 90.9]
- Effect of amiodarone on Cmin, univariate analysis ([2]; amiodarone intake): +14.4% [−18.5; 60.5]
- Effect of amiodarone on Cmax, univariate analysis ([2]; amiodarone intake, listed as apixaban): +43.5%
- Effect of female gender on Cmax, multivariate analysis ([2]; female gender): +28.7% [−4.5; 73.4]
- Effect of female gender on Cmax, univariate analysis ([2]; female gender): +44.0% [7.4; 93.1]
- Effect of female gender on Cmin, univariate analysis ([2]; female gender): +15.7% [−14.9; 57.1]
- Effect of female gender on Cmax, univariate analysis ([2]; female gender, listed as apixaban): +44.0%
- inter-individual variability of Cmax (coefficient of variation) [2, 7]: 47%
- inter-individual variability of Cmin (coefficient of variation) [2, 7]: 68%
- Effect of creatinine clearance on Cmax, multivariate analysis [2]: +4.5% ^b [−3.0; 11.4]
- Effect of creatinine clearance on Cmax, univariate analysis [2]: +3.3% ^b [−4.28; 10.31]
- Effect of creatinine clearance on Cmin, multivariate analysis [2]: +4.5% ^b [−4.9; 13.1]
- Effect of creatinine clearance on Cmin, univariate analysis [2]: +4.6% ^b [−4.2; 12.7]
- Effect of ABCB1 3435C > T on Cmax, multivariate analysis ([2]; per mutated allele): +10.1% ^d [−8.3; 25.3]
- Effect of ABCB1 3435C > T on Cmax, univariate analysis ([2]; per mutated allele): +2.1% ^d [−18.7; 19.3]
- Effect of ABCB1 3435C > T on Cmin, univariate analysis ([2]; per mutated allele): +14.8% ^d [−4.1; 30.3]
- Effect of ABCB1 3435C > T on Cmin, univariate analysis ([2]; per mutated allele, listed as apixaban): +14.8%
- inter-individual variability of Cmax (coefficient of variation) [2, 8]: 46%
- inter-individual variability of Cmin (coefficient of variation) [2, 8]: 61%
- patients above the 95th percentile of SmPC values at Tmin [2, 9]: 9.7%
- patients below the 5th percentile of SmPC values at Tmin [2, 9]: 9.7%
- median Cmax ([3]; ARISTOTLE patients (median age 70 years) receiving 2.5 mg b.i.d.): 123 ng/mL
- inter-individual variability of concentrations ([3]; SmPC, ARISTOTLE data set, mean age 70 years): around 30%
- association of ETP with DOAC concentrations ([4]; STG-DrugScreen and STG-ThromboScreen without TM): ETP was associated with apixaban concentrations
- Effect of amiodarone on peak height at Tmax, multivariate [4, 10]: −26.0% [−91.8; 564.1]
- Effect of amiodarone on peak height at Tmax, univariate [4, 10]: +3.7% [−58.7; 160.1]
- Effect of amiodarone on peak height at Tmin, multivariate [4, 10]: −57.47% [−83.2; 7.9]
- Effect of amiodarone on peak height at Tmin, univariate [4, 10]: −37.2% [−60.0; −1.5]
- Effect of heart failure on peak height at Tmax, multivariate [4, 10]: −9.2% [−62.9; 122.6]
- Effect of heart failure on peak height at Tmax, univariate [4, 10]: −26.7% [−66.7; 61.4]
- Effect of heart failure on peak height at Tmin, multivariate [4, 10]: +0.84% [−30.8; 46.9]
- Effect of amiodarone on peak height at Tmin, univariate ([4]; STG-ThromboScreen without thrombomodulin, listed as apixaban): −37.2%
- Effect of plasma concentrations on peak height at Tmax, multivariate [4, 11]: +86.8% ^a [−0.48; 250.5]
- Effect of plasma concentrations on peak height at Tmin, multivariate [4, 11]: +32.7% ^a [8.28; 62.59]
- Effect of plasma concentrations on peak height at Tmin, univariate [4, 11]: 37.1% ^a 13.1; 66.2]
- Effect of creatinine clearance on peak height at Tmax, multivariate [4, 12]: +2.4% ^b [−17.9; 27.8]
- Effect of creatinine clearance on peak height at Tmax, univariate [4, 12]: +0.42% ^b [4.70; 36.9]
- Effect of creatinine clearance on peak height at Tmin, univariate [4, 12]: 1.7% ^b [−10.7; 15.8]

Compound: O=C(NC[C@H]1CN(c2ccc(N3CCOCC3=O)cc2)C(=O)O1)c1ccc(Cl)s1 [Rivaroxaban, rivaroxaban]
- death rate [1]: 17.3%
- thromboembolic event rate [1]: 1.0%
- Effect of dose regimen on Cmax, multivariate analysis ([2]; 15 mg o.d. vs. 20 mg o.d.): 29.4% ^a [−14.2; 95.2]
- Effect of dose regimen on Cmax, univariate analysis ([2]; 15 mg o.d. vs. 20 mg o.d.): +20.3% ^a [−16.7; +73.5]
- Effect of dose regimen on Cmin, multivariate analysis ([2]; 15 mg o.d. vs. 20 mg o.d.): −3.2% ^a [−35.1; 44.6]
- Effect of dose regimen on Cmin, univariate analysis ([2]; 15 mg o.d. vs. 20 mg o.d.): −3.8% ^a [−35.1; +42.6]
- Effect of dose regimen on Cmax, univariate analysis ([2]; 15 mg o.d. vs. 20 mg o.d., listed as rivaroxaban): +20.3%
- Effect of CYP3A4/5 modulator on Cmax, multivariate analysis [2, 6]: +10.6% [−23.1; 58.9]
- Effect of CYP3A4/5 modulator on Cmax, univariate analysis [2, 6]: +9.5% [−21.0; 51.6]
- Effect of CYP3A4/5 modulator on Cmin, multivariate analysis [2, 6]: +43.1% [5.3; 94.3]
- Effect of CYP3A4/5 modulator on Cmin, univariate analysis [2, 6]: +31.1% [−24.7; 72.2]
- Effect of P-gp inhibitor on Cmax, multivariate analysis [2, 13]: −6.31% [−35.8; 36.6]
- Effect of P-gp inhibitor on Cmax, univariate analysis [2, 13]: −9.95% [−35.3; 25.4]
- Effect of P-gp inhibitor on Cmin, multivariate analysis [2, 13]: −8.7% [−34.2; 26.8]
- Effect of P-gp inhibitor on Cmin, univariate analysis [2, 13]: −15.9% [−37.6; 13.5]
- Effect of amiodarone on Cmax, multivariate analysis ([2]; amiodarone intake): −26.1% ^b [−75.8; 125.5]
- Effect of amiodarone on Cmax, univariate analysis ([2]; amiodarone intake): +4.73% [−31.5; 60.2]
- Effect of amiodarone on Cmin, multivariate analysis ([2]; amiodarone intake): 99.8% ^c [10.3; 262.0]
- Effect of amiodarone on Cmin, univariate analysis ([2]; amiodarone intake): +47.8% [−2.8; 109.4]
- Effect of amiodarone on Cmin, univariate analysis ([2]; amiodarone intake, listed as rivaroxaban): +47.8%
- Effect of female gender on Cmax, multivariate analysis ([2]; female gender): +11.8% [−20.8; 57.9]
- Effect of female gender on Cmax, univariate analysis ([2]; female gender): +12.2% [−17.7; 53.0]
- Effect of female gender on Cmin, multivariate analysis ([2]; female gender): −10.1% [−35.2; 22.3]
- Effect of female gender on Cmin, univariate analysis ([2]; female gender): −14.2% [−36.0; 15.1]
- inter-individual variability of Cmax (coefficient of variation) [2, 7]: 47%
- inter-individual variability of Cmin (coefficient of variation) [2, 7]: 37%
- Effect of creatinine clearance on Cmax, multivariate analysis [2]: +3.4% ^b [−7.6; 15.6]
- Effect of creatinine clearance on Cmax, univariate analysis [2]: +1.89% ^b [−8.2; 13.1]
- Effect of creatinine clearance on Cmin, multivariate analysis [2]: +5.0% ^b [−4.9; 16.0]
- Effect of creatinine clearance on Cmin, univariate analysis [2]: +8.1% ^b [−3.9; 15.8]
- Effect of creatinine clearance on Cmin, univariate analysis ([2]; listed as rivaroxaban): +8.1%
- Effect of ABCB1 3435C > T on Cmax, multivariate analysis ([2]; per mutated allele): +18.3% ^d [−10.9; 39.8]
- Effect of ABCB1 3435C > T on Cmax, univariate analysis ([2]; per mutated allele): +18.3% ^d [−5.3; 36.6]
- Effect of ABCB1 3435C > T on Cmin, multivariate analysis ([2]; per mutated allele): +10.4% ^d [−14.9; 30.1]
- Effect of ABCB1 3435C > T on Cmin, univariate analysis ([2]; per mutated allele): +16.9% ^d [−6.6; 31.0]
- Effect of ABCB1 3435C > T on Cmin, univariate analysis ([2]; per mutated allele, listed as rivaroxaban): +16.9%
- inter-individual variability of Cmax (coefficient of variation) [2, 8]: 49%
- inter-individual variability of Cmin (coefficient of variation) [2, 8]: 75%
- median Cmax ([2]; rivaroxaban 15 mg o.d., T1-T4, NVAF in-patients ≥80 years): 251 ng/mL
- patients above the 95th percentile of SmPC values at Tmin [2, 9]: 3.1%
- patients below the 5th percentile of SmPC values at Tmin [2, 9]: 21.5%
- inter-individual variability of Cmax and Cmin ([3]; Mueck et al's data): around 30%
- Effect of amiodarone on peak height at Tmin, multivariate [4, 10]: −44.6%** [−75.1; 23.2]
- Effect of amiodarone on peak height at Tmin, univariate [4, 10]: −52.2%
- Effect of heart failure on peak height at Tmax, multivariate [4, 10]: −22.3% [−45.0; 9.8]
- Effect of heart failure on peak height at Tmax, univariate [4, 10]: −36.6%
- Effect of heart failure on peak height at Tmin, multivariate [4, 10]: −12.7% [−37.7; 22.4]
- Effect of heart failure on peak height at Tmin, univariate [4, 10]: −31.4% [−52.2; −1.7]
- Effect of plasma concentrations on peak height at Tmax, multivariate [4, 11]: –5.0% ^a [−27.9; 25.2]
- Effect of plasma concentrations on peak height at Tmax, univariate [4, 11]: +23.9% ^a [−11.4; 73.2]
- Effect of plasma concentrations on peak height at Tmin, multivariate [4, 11]: +21.0% ^a [−4.0; 52.4]
- Effect of plasma concentrations on peak height at Tmin, univariate [4, 11]: +38.7% ^a [12.4;71.1]
- Effect of creatinine clearance on peak height at Tmax, multivariate [4, 12]: −16.4% ^b [−26.3; −5.0]
- Effect of creatinine clearance on peak height at Tmin, multivariate [4, 12]: −6.76% ^b [−15.5; 2.8]
- Effect of creatinine clearance on peak height at Tmin, univariate [4, 12]: −6.1% ^b [−16.2; 5.2 ]
